Experiments:
Bos taurus = species on record: Bos taurus; test: Displacement of [3H]CGS21680 from adenosine A2A receptor in bovine brain membrane at 10 uM; format: cell membranes
Summary of the method: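 Bovine striatal membranes, [3H]CGS 21680 (Kd 14 nM). Five displacer concentrations in triplicate, non-linear regression IC50, Cheng-Prusoff Ki, four assays. Single-point data are % inhibition at 10 µM.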

Adenosine receptor A3 = target: T1, Adenosine receptor A3 (Homo sapiens, UniProt P0DMS8); test: Displacement of [125I]AB-MECA from human cloned adenosine A3 receptor expressed in CHO cells; format: cell-based
T1 sequence (P0DMS8 whole entry): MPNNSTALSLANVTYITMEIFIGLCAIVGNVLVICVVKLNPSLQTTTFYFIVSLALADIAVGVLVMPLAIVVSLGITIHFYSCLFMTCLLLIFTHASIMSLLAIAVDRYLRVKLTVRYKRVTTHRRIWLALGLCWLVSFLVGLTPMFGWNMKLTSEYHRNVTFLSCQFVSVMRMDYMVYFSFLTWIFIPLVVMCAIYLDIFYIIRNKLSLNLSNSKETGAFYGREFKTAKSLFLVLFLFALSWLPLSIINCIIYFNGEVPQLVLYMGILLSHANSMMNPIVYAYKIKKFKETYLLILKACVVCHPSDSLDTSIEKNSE
Summary of the method: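 CHO cells stably expressing hA3. IC50 by non-linear regression over five displacer concentrations in triplicate, converted to Ki by Cheng-Prusoff. Ki values are means of four assays.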

[1] = target: T2, Adenosine receptor A1 (Bos taurus) (UniProt P28190); test: Displacement of [125I]DPCPX from adenosine A1 receptor in bovine brain membrane at 10 uM; format: cell membranes; conditions: in the assay text read “[3H]DPCPX” for “[125I]DPCPX”
T2 sequence (whole entry): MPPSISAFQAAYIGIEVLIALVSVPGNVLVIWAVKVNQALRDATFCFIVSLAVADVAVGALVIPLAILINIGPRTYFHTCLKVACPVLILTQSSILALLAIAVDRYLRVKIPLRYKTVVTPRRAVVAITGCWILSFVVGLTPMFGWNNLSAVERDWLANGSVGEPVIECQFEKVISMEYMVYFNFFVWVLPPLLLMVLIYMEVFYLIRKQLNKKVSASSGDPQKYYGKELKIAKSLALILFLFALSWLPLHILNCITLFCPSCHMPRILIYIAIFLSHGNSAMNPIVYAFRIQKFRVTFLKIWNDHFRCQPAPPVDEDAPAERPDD
Summary of the method: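 Bovine cerebral cortical membranes, [3H]DPCPX (Kd 0.3 nM). IC50 from five displacer concentrations in triplicate, Ki by Cheng-Prusoff, means of four assays. Single-point data are % inhibition of specific binding at 10 µM.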

[2] = target: T3, Adenosine receptor A1 (Homo sapiens) (UniProt P30542); test: Displacement of [3H]DPCPX from human cloned adenosine A1 receptor expressed in CHO cells at 10 uM
T3 sequence (whole entry): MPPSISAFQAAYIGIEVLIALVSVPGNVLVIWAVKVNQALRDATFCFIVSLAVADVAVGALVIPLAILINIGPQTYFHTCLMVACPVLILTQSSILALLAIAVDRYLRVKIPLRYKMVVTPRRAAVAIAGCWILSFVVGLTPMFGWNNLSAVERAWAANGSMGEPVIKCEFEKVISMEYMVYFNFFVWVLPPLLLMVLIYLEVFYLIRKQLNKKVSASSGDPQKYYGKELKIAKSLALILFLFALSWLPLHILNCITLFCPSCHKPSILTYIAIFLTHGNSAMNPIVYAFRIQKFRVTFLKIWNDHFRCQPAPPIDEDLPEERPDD

Adenosine receptor A2a [3] = target: T4, Adenosine receptor A2a (Homo sapiens, UniProt P29274); test: Displacement of [125I]NECA from human adenosine A2A receptor expressed in CHO cells at 10uM; format: cell-based; conditions: in the assay text read “[3H]NECA” for “[125I]NECA”
Summary of the method: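 hA2A stably expressed in CHO cells. Radioligand [3H]NECA (Kd 30 nM). Percentage inhibition of specific binding measured at 10 µM.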

Adenosine receptor A1 [4] = target: T5, Adenosine receptor A1 (Bos taurus, UniProt P28190); test: Displacement of [3H]DPCPX from adenosine A1 receptor in bovine brain membrane
T5 sequence (P28190 whole entry): T2 sequence (whole entry)

[5] = Displacement of [3H]CGS21680 from adenosine A2A receptor in bovine brain membrane; format: cell membranes, Bos taurus
[6] = target: T6, Adenosine receptor A3 (Homo sapiens) (UniProt P0DMS8); test: Displacement of [125I]AB-MECA from human cloned adenosine A3 receptor expressed in CHO cells at 1 uM; format: cell-based
T6 sequence (whole entry): T1 sequence (P0DMS8 whole entry)
Summary of the method: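 CHO cells stably expressing hA3. Displacement of [125I]AB-MECA (Kd 1.4 nM). IC50 by non-linear regression over five displacer concentrations in triplicate, converted to Ki by Cheng-Prusoff. Ki values are means of four assays. Single-point data are % inhibition of specific binding at 1 µM.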

Adenosine receptor A1 [7] = target: T7, Adenosine receptor A1 (Homo sapiens, UniProt P30542); test: Displacement of [3H]DPCPX from human cloned adenosine A1 receptor expressed in CHO cells
T7 sequence (P30542 whole entry): T3 sequence (whole entry)

Adenosine receptor A2a [8] = target: T4, Adenosine receptor A2a; test: Displacement of [3H]NECA from human cloned adenosine A2A receptor expressed in CHO cells

T4 sequence (P29274 whole entry): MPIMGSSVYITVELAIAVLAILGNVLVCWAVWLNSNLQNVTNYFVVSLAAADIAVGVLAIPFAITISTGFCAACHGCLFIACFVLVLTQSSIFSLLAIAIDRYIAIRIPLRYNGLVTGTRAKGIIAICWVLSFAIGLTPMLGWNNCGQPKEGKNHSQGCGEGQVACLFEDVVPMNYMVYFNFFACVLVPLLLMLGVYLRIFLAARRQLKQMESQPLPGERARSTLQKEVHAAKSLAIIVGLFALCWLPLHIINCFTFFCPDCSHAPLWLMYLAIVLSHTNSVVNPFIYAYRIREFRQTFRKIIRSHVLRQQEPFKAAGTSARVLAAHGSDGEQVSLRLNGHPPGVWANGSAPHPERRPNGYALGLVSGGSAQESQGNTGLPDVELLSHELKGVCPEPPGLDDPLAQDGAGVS

Compound | Activity (Bos taurus) [%] | Ki (Adenosine receptor A3) [nM] | Activity [1] [%] | Activity [2] [%] | Activity (Adenosine receptor A2a [3]) [%] | Ki (Adenosine receptor A1 [4]) [nM] | Ki [5] [nM] | Activity [6] [%] | Ki (Adenosine receptor A1 [7]) [nM] | Ki (Adenosine receptor A2a [8]) [nM]
COC(=O)c1ccc(C(=O)Nc2nc3ccccc3n3c(=O)n(-c4ccc(OC)cc4)nc23)cc1 | 41 | 1370 | 30.5 | – | – | – | – | – | – | –
COc1ccc(-n2nc3c(N(S(C)(=O)=O)S(C)(=O)=O)nc4ccccc4n3c2=O)cc1 | 17 | 387 | 6.2 | – | – | – | – | – | – | –
COc1ccc(-n2nc3c(OCc4ccccc4)nc4ccccc4n3c2=O)cc1 | 41 | 6.4 | 53 | 54 | 4 | – | – | – | – | –
CCCn1c(=O)c2[nH]c(C3CCCC3)nc2n(CCC)c1=O [1,3-DIPROPYL-8-CYCLOPENTYLXANTHINE [DPCPX]] | – | – | – | – | – | – | 337 | – | – | –
O=C(Nc1nc2c([N+](=O)[O-])cccc2n2c(=O)n(-c3ccccc3)nc12)c1ccncc1 | 22 | – | 37.5 | – | – | – | – | 0 | – | –
COc1ccc(-n2nc3c(NS(C)(=O)=O)nc4ccccc4n3c2=O)cc1 | 0 | 493 | 6 | – | – | – | – | – | – | –
O=c1n(-c2ccccc2)nc2c(NS(=O)(=O)c3ccccc3)nc3c([N+](=O)[O-])cccc3n12 | 25 | 100 | – | – | – | 210 | – | – | – | –
COc1ccc(-n2nc3c(NC(=O)c4ccncc4)nc4ccccc4n3c2=O)cc1 | 44 | 68 | – | – | – | 236 | – | – | 779 | 397
COc1ccc(-n2nc3c(NS(=O)(=O)c4ccccc4)nc4ccccc4n3c2=O)cc1 | 16 | 2.2 | – | – | 23 | 4700 | – | – | 2700 | –
CS(=O)(=O)Nc1nc2c([N+](=O)[O-])cccc2n2c(=O)n(-c3ccccc3)nc12 | 25 | – | – | – | – | 2840 | – | 37 | – | –

Second part, the compound after the results:

Activity (Bos taurus) [%] | Ki (Adenosine receptor A3) [nM] | Activity [1] [%] | Activity [2] [%] | Activity (Adenosine receptor A2a [3]) [%] | Ki (Adenosine receptor A1 [4]) [nM] | Ki [5] [nM] | Activity [6] [%] | Ki (Adenosine receptor A1 [7]) [nM] | Ki (Adenosine receptor A2a [8]) [nM] | Compound
19 | 21 | – | 46 | 10 | 55 | – | – | – | – | O=c1n(-c2ccccc2)nc2c(OCc3ccccc3)nc3ccccc3n12
– | 953 | – | – | – | 359 | 1800 | – | – | – | O=C(Nc1cccc(I)c1)Nc1nc2ccccc2n2c(=O)n(-c3ccccc3)nc12
35 | 32.2 | – | 0 | 27 | 157 | – | – | – | – | O=c1n(-c2ccccc2)nc2c(NS(=O)(=O)c3ccccc3)nc3ccccc3n12
46.5 | 63 | – | 4 | 20 | 4.6 | – | – | – | – | O=C(NCc1ccccc1)Nc1nc2c([N+](=O)[O-])cccc2n2c(=O)n(-c3ccccc3)nc12
– | 83.5 | – | – | – | 4.1 | 173 | – | 12.3 | 158 | O=C(NCc1ccccc1)Nc1nc2ccccc2n2c(=O)n(-c3ccccc3)nc12
– | 1300 | – | – | – | 101 | 379 | – | – | – | O=C(NC(=O)c1ccccc1)Nc1nc2ccccc2n2c(=O)n(-c3ccccc3)nc12
32 | 1430 | – | – | – | 164 | – | – | – | – | CS(=O)(=O)Nc1nc2ccccc2n2c(=O)n(-c3ccccc3)nc12
35 | – | – | – | – | 473 | – | 36 | – | – | O=C(Nc1nc2ccccc2n2c(=O)n(-c3ccccc3)nc12)c1cccc(I)c1
12 | 65 | – | – | 23 | 20.8 | – | – | 4220 | – | COc1ccc(-n2nc3c(NC(=O)NCc4ccccc4)nc4ccccc4n3c2=O)cc1
53 | – | – | – | – | – | – | – | – | – | O=C(Nc1nc2ccccc2n2c(=O)n(-c3ccccc3)nc12)c1ccccc1
36 | – | – | – | – | 106 | – | 41 | – | – | COC(=O)c1ccc(C(=O)Nc2nc3ccccc3n3c(=O)n(-c4ccccc4)nc23)cc1
– | 6.1 | – | – | – | 57 | 812 | – | 2380 | 188 | O=C(Nc1nc2ccccc2n2c(=O)n(-c3ccccc3)nc12)c1ccncc1
